Results reported in ChEMBL document CHEMBL2163221, “Discovery of a potential anti-ischemic stroke agent: 3-pentylbenzo[c]thiophen-1(3H)-one” (J Med Chem, 2012).
Activity calls are given as the source filed them. No cut-off for these calls is given here.

Tests used:
PC-12 [1] = assay: Antioxidant activity in rat PC12 cells assessed as inhibition of hydroxyl radical-induced cytotoxicity at 10 uM treated for 2 hrs prior to H2O2/Fe+ challenge measured after 1 hr by MTT assay (reference value: 61.95%); type: functional; design: scale not given: the % may be the effect or the level left
Rattus norvegicus [2] = assay: Anticerebral ischemic activity in Sprague-Dawley rat middle cerebral artery occlusion model assessed as reduction of water content in brain at 3 mg/kg, ig for 7 consecutive days; type: functional, organism-based; design: dose 3 mg/kg
Procedure, shortened: (§1)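 Rats given oral saline-vehicle pretreatment for 7 days underwent 2 h suture MCAO plus reperfusion. At 24 h the animals were decapitated and brains weighed wet, then dried at 105 °C for 24 h. Water % = (wet − dry)/wet × 100; n = 6/group.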

Rattus norvegicus [3] = assay: Antithrombotic activity in Sprague-Dawley rat arteriovenous shunt model assessed as reduction of thrombus wet weight at 3 mg/kg, po qd for 5 consecutive days; type: functional; design: scale not given: the % may be the effect or the level left
Procedure, shortened: (§2)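 Male SD rats were dosed by gavage in saline daily for 5 days (n = 12/group). An A-V shunt linked the right carotid artery to the left jugular vein: a saline-filled 14 cm polyethylene tube holding 6 cm of four braided silk threads. After 15 min of flow, the threads were weighed wet, then dried 6 h at room temperature and reweighed, less the pre-experiment thread weight.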

Platelet [4] = assay: Inhibition of arachidonic acid-induced platelet aggregation in rabbit platelet rich plasma by Born's turbidimetric method; type: functional; conditions: Oryctolagus cuniculus
Procedure, shortened: (§3)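 Rabbit carotid blood in 3.8% sodium citrate (9:1); PRP by 500g spin for 10 min, PPP by a further 3000g spin for 10 min. PRP was preincubated in duplicate for 5 min at 37 °C with vehicle or agent (0.1, 0.2, 0.4, 0.8, 1.6 mM). Aggregation was triggered by ADP (10 μM final) or AA (1 mM), and maximal light transmission was read within 5 min, within 3 h of collection. Inhibition % = 100 × (1 − treated/control); IC50 was calculated.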

Plasma = assay: Anticoagulant activity in rabbit plasma assessed as length of activated partial thromboplastin time; type: functional, cell-free; conditions: Oryctolagus cuniculus
Rattus norvegicus [5] = assay: Antioxidant activity in Sprague-Dawley rat middle cerebral artery occlusion model assessed as increase in superoxide dismutase activity at 3 mg/kg, ig for 7 consecutive days; type: functional; conditions: route intragastric
Procedure, shortened: (§4)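 Rats pretreated orally in saline for 7 days underwent 2 h MCAO with reperfusion. At 24 h brains were removed, rinsed in cold 0.9% saline, blotted and stored at −70 °C. After protein quantification, GSH, SOD activity and MDA were measured with commercial kits; n = 12/group.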

Rattus norvegicus [6] = assay: Anticerebral ischemic activity in Sprague-Dawley rat middle cerebral artery occlusion model assessed as reduction in infarct size in brain at 3 mg/kg, ig for 7 consecutive days by TTC assay; type: functional; design: scale not given: the % may be the effect or the level left; conditions: route intragastric
Procedure, shortened: (§5)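 SD rats, chloral hydrate 350 mg/kg ip anaesthesia; right MCA occluded 2 h by silicone-tipped 4-0 nylon filament via ECA into ICA (>80% CBF drop by laser Doppler, 37 ± 0.5 °C), then reperfusion. Dosed in normal saline orally daily 7 days before ischemia. At 24 h, 2-mm coronal slices stained 2% TTC 30 min 37 °C; infarct area as % of whole brain; n = 6.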

Rattus norvegicus [7] = assay: Antithrombotic activity in Sprague-Dawley rat arteriovenous shunt model assessed as reduction of thrombus dry weight at 3 mg/kg, po qd for 5 consecutive days; type: functional; design: scale not given: the % may be the effect or the level left; procedure, shortened: as §2
Platelet [8] = assay: Inhibition of adenosine diphosphate-induced platelet aggregation in rabbit platelet rich plasma by Born's turbidimetric method; type: functional; conditions: Oryctolagus cuniculus; procedure, shortened: as §3
Platelet [9] = assay: Inhibition of adenosine diphosphate-induced platelet aggregation in rabbit platelet rich plasma at 0.1 mM by Born's turbidimetric method; type: functional; conditions: Oryctolagus cuniculus; procedure, shortened: as §3
Rattus norvegicus [10] = assay: Antioxidant activity in Sprague-Dawley rat middle cerebral artery occlusion model assessed as decrease in malondialdehyde level in brain at 3 mg/kg, ig for 7 consecutive days; type: functional; design: scale not given: the % may be the effect or the level left; conditions: route intragastric; procedure, shortened: as §4
Rattus norvegicus [11] = assay: Antioxidant activity in Sprague-Dawley rat middle cerebral artery occlusion model assessed as increase in glutathione level in brain at 3 mg/kg, ig for 7 consecutive days; type: functional; conditions: route intragastric; procedure, shortened: as §4
PC-12 [12] = assay: Antioxidant activity in rat PC12 cells assessed as inhibition of hydrogen peroxide induced cytotoxicity at 10 uM treated for 2 hrs prior to H2O2 challenge measured after 1 hr by MTT assay (reference value: 52.45%); type: functional; design: scale not given: the % may be the effect or the level left
Platelet [13] = assay: Inhibition of arachidonic acid-induced platelet aggregation in rabbit platelet rich plasma at 0.1 mM by Born's turbidimetric method; type: functional; conditions: Oryctolagus cuniculus; procedure, shortened: as §3
Rattus norvegicus [14] = assay: Anticerebral ischemic activity in Sprague-Dawley rat middle cerebral artery occlusion model assessed as reduction in neurological deficit score at 3 mg/kg, ig for 7 consecutive days by Longa's method; type: functional; design: scale not given: the % may be the effect or the level left; conditions: route intragastric
Procedure, shortened: (§6)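 SD rats were dosed orally in normal saline for 7 days before ischemia (n = 12/group). They were anesthetized ip with 350 mg/kg chloral hydrate and given MCAO with a silicone-tipped 4-0 nylon suture for 2 h, then reperfusion. Occlusion was confirmed as >80% CBF drop by laser Doppler, with core temperature held at 37 °C. Deficits were scored blinded by modified Longa's method 24 h after reperfusion.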

Rattus norvegicus [15] = assay: Antithrombotic activity in Sprague-Dawley rat arteriovenous shunt model assessed as reduction of thrombus wet weight at 80 mg/kg, po qd for 5 consecutive days; type: functional; design: scale not given: the % may be the effect or the level left; procedure, shortened: as §2
Rattus norvegicus [16] = assay: Antithrombotic activity in Sprague-Dawley rat arteriovenous shunt model assessed as reduction of thrombus dry weight at 80 mg/kg, po qd for 5 consecutive days; type: functional; design: scale not given: the % may be the effect or the level left; procedure, shortened: as §2
Rattus norvegicus [17] = assay: Antioxidant activity in Sprague-Dawley rat middle cerebral artery occlusion model assessed as increase in glutathione level in brain at 80 mg/kg, ig for 7 consecutive days; type: functional; conditions: route intragastric; procedure, shortened: as §4
Rattus norvegicus [18] = assay: Anticerebral ischemic activity in Sprague-Dawley rat middle cerebral artery occlusion model assessed as reduction in infarct size in brain at 80 mg/kg, ig for 7 consecutive days by TTC assay; type: functional; design: scale not given: the % may be the effect or the level left; conditions: route intragastric; procedure, shortened: as §5
Rattus norvegicus [19] = assay: Antioxidant activity in Sprague-Dawley rat middle cerebral artery occlusion model assessed as decrease in malondialdehyde level in brain at 80 mg/kg, ig for 7 consecutive days; type: functional; design: scale not given: the % may be the effect or the level left; conditions: route intragastric; procedure, shortened: as §4
Rattus norvegicus [20] = assay: Antioxidant activity in Sprague-Dawley rat middle cerebral artery occlusion model assessed as increase in superoxide dismutase activity at 80 mg/kg, ig for 7 consecutive days; type: functional; conditions: route intragastric; procedure, shortened: as §4
Rattus norvegicus [21] = assay: Anticerebral ischemic activity in Sprague-Dawley rat middle cerebral artery occlusion model assessed as reduction of water content in brain at 80 mg/kg, ig for 7 consecutive days; type: functional, organism-based; design: dose 80 mg/kg; procedure, shortened: as §1
Rattus norvegicus [22] = assay: Anticerebral ischemic activity in Sprague-Dawley rat middle cerebral artery occlusion model assessed as reduction in neurological deficit score at 80 mg/kg, ig for 7 consecutive days by Longa's method; type: functional; design: scale not given: the % may be the effect or the level left; conditions: route intragastric; procedure, shortened: as §6

SMILES	Activity (PC-12 [1])	IC50 (Platelet [4])	Activity (Plasma)	IC50 (Platelet [8])	inhibition at 100 µM (Platelet [9])	Activity (PC-12 [12])	inhibition at 100 µM (Platelet [13])	Activity (Rattus norvegicus [15])	Activity (Rattus norvegicus [16])	also measured
CC1=NN(c2ccccc2)C(=O)C1 [EDARAVONE]	83.3%	250 µM	inactive	850 µM	11.5%	78.05%	36.1%	–	–	Activity (Rattus norvegicus [2]): Active; Activity (Rattus norvegicus [3]): 36.14%; Activity (Rattus norvegicus [5]): 34.2%; Activity (Rattus norvegicus [6]): 37.31%; Activity (Rattus norvegicus [7]): 30.08%; Activity (Rattus norvegicus [10]): 28.52%; Activity (Rattus norvegicus [11]): 58.33%; Activity (Rattus norvegicus [14]): 34.46%
O=C1SC(Cc2ccccc2)c2ccccc21 (racemic)	–	> 1000 µM	–	> 1000 µM	–	–	–	–	–	–
CCCCCCC1SC(=O)c2ccccc21 (racemic)	–	830 µM	–	800 µM	–	–	–	–	–	–
CC(=O)Oc1ccccc1C(=O)O [ASPIRIN]	–	150 µM	inactive	880 µM	10.8%	–	37.2%	33.45%	34.19%	–
CCCCC1OC(=O)c2ccccc21 (racemic) [RAC-3-N-BUTYLPHTHALIDE]	73.05%	480 µM	inactive	> 1000 µM	9.5%	68.05%	17.4%	23.58%	26.9%	Activity (Rattus norvegicus [17]): 40.83%; Activity (Rattus norvegicus [18]): 40.04%; Activity (Rattus norvegicus [19]): 25.73%; Activity (Rattus norvegicus [20]): 33.61%; Activity (Rattus norvegicus [21]): inactive; Activity (Rattus norvegicus [22]): 31.47%
